Experimental data taken from ChEMBL document CHEMBL4251706, “Elimination of HIV-1 Latently Infected Cells by Gnidimacrin and a Selective HDAC Inhibitor” (ACS Med Chem Lett, 2018).
The source made the active and inactive calls. The rule behind the calls is not given here.

Assays:
[1] = tested on: Human immunodeficiency virus 1; experiment: Reactivation of latent HIV1 infected in human U1 cells assessed as increase in p24 production after 48 hrs by ELISA; assay type: functional, organism-based
[2] = tested on: Human immunodeficiency virus 1; experiment: Reactivation of latent HIV1 infected in human U1 cells assessed as increase in p24 production after 48 hrs by ELISA relative to vorinostat; assay type: functional
Procedure, shortened: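 U1 cells at 2x10^5 cells/ml incubated with a range of concentrations at 37 °C for 48 h. Supernatant p24 measured by HIV p24 ELISA. EC50 ± SD derived from 3 independent experiments.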

[3] = Cytotoxicity against human U937 cells assessed as reduction in cell viability after 48 hrs by CellTiter-Glo luminescent cell viability assay; assay type: cell-based, U-937
Procedure, shortened: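 U937 cells (HIV-1-negative parental line of U1) at 2x10^5 cells/ml exposed to a range of concentrations for 48 h at 37 °C. Viability read by CellTiter-Glo luminescence. CC50 ± SD derived from 3 independent experiments.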

[4] = Cytotoxicity against human J-Lat (A2) cells assessed as effect on cell viability at 0.3 uM after 72 hrs by flow cytometric analysis; assay type: cell-based
Procedure, shortened: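 J-Lat (A2) cells, 1x10^6 cells/well, incubated with the test agent at 37 °C for 72 h. GFP-expressing cells and percent viable cells measured by flow cytometry. Two independent experiments.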

PBMC = experiment: Induction of IFNgamma1 production in human PBMC at 3 uM after 2 days by ELISA; assay type: cell-based; settings: 48 h
[5] = Cytotoxicity against human Jurkat cells assessed as reduction in cell viability after 72 hrs by CellTiter-Glo luminescent cell viability assay; assay type: cell-based
[6] = Selectivity index, ratio of CC50 for human U937 cells to EC50 for reactivation of latent HIV1 infected in human U1 cells
[7] = target: Histone deacetylase 3/Nuclear receptor corepressor 2 (HDAC3/NCoR2) (Homo sapiens) (UniProt O15379+Q9Y618); experiment: Inhibition of full length human C-terminal His-tagged HDAC3/N-terminal GST-tagged NCOR2 (395 to 489 residues) expressed in baculovirus infected Sf9 insect cells using substrate measured after 60 mins by colorimetric method
[8] = Human immunodeficiency virus 1, U1, 48 h, read-out: EC50

EC50 [1, 8] [µM] | inhibition [7] | EC50 ([1]; u1) | SMILES | fold change (FC) [2] | CC50 at 48 h [3] [µM] | Activity [4] | Activity (PBMC) | CC50 at 72 h [5] [µM] | selectivity ratio [6] | selectivity ratio ([6]; U937 cells (CC50) and latent HIV-1 infected U1 cells (EC50))
0.93 | – | – | CC(=O)Nc1ccc(C(=O)Nc2cc(-c3cccs3)ccc2N)cc1 | 1.4 | 14 | Non-Toxic | Non-Toxic | 12.6 | – | –
0.6 | Active | – | Nc1ccccc1NC(=O)c1ccc(-c2cn(CCc3ccsc3)nn2)cc1 | 0.12 | 0.83 | – | – | – | 1.4 | –
– | Active | Not Active | Nc1cc(F)ccc1NC(=O)/C=C/c1cnn(C/C=C/c2ccccc2)c1 | 0 | – | – | – | – | – | –
1.4 | – | – | Nc1ccc(F)cc1NC(=O)c1ccc(CNC(=O)/C=C/c2cccnc2)cc1 | 1.5 | 5 | – | – | – | – | 3.6
